# Screening data (PubChem)
# An excerpt weighted towards active compounds, which were near 1.8% of everything screened.
# TDP2 absorb: TDP2 (human) inhibition, absorbance primary screen; O95551; recombinant TDP2, T5PNP hydrolysis, p-nitrophenol absorbance 415 nm; inhibition, % at 12.8 µM; 370,000 tested, 0.34% active;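 active = inhibition above the mean of all tested compounds plus 3 SD, set per campaign, cut at about 25% in these data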;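 note: 0% = DMSO with enzyme and 100% = buffer with substrate but no TDP2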
# Target sequence (O95551 whole entry, looked up): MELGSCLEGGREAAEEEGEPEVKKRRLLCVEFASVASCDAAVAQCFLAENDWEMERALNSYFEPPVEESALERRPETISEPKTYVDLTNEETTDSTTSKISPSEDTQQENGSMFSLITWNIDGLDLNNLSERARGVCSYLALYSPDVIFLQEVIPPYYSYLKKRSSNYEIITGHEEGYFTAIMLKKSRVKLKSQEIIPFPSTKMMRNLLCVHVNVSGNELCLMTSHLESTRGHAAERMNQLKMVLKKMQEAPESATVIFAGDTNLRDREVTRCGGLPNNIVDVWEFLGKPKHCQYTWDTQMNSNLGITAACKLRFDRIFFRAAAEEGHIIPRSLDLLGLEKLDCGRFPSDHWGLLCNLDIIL
#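 System: recombinant human TDP2 / Amount: 120 nM TDP2 per well / Also added: 5 mM T5PNP chromogenic substrate / Doses: 12.8 µM single point, 1% DMSO / Incubation: 2 h at 37 °C / Detection: p-Nitrophenol epi absorbance / Evaluation: % inhibition relative to enzyme-containing and enzyme-free wells / Repeats: singlicate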
# PAD4 inh: inhibitors of human PAD4 | Q9UM07 | recombinant PAD4, RCA probe fluorescence polarization | inhibition, % at 6.36 µM | 330,000 tested, 0.41% active | AID 485272;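 active = percent inhibition above a cutoff equal to the mean of all tested compounds plus 3 SD, cut at about 15% in these data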;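 note: 0% = PAD4 with RCA probe and DMSO and 100% = probe without PAD4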
# Fh CTSL1 inh: cathepsin L1 inhibition, PFM18AAP counter-screen; recombinant F. hepatica cathepsin L1, Z-Leu-Arg-MCA fluorescence; inhibition, % at 5.96 µM; 300,000 tested, 0.49% active;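 active = inhibition above the mean of all tested compounds plus 3 SD, set per screening campaign, cut at about 17% in these data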;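 note: 0% = plate median of test compound wells and 100% = 1 µM Z-Phe-Ala-diazomethylketone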
# Apaf-1 inh: human Apaf-1 inhibition | O14727 | reconstituted apoptosome caspase-3 activity, DEVD-Rh110 fluorescence | inhibition, % at 20 µM | 330,000 tested, 0.71% active | AID 489030; active = inhibition of at least 40% at 20 µM;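 note: plate controls were DMSO wells for no effect and DEVD-CHO caspase inhibitor wells for full effect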
#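 System: Apoptosome proteins | Medium: Hepes pH 7.5 with detergent and BSA | Also added: Cytochrome c trigger plus (Z-DEVD)2-Rh110 caspase-3 substrate | Incubation: 30 min compound preincubation, 50 min activation, room temperature | Detection: Rhodamine 110 fluorescence at Ex 480/Em 540 nm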
# GSTO1 inh: blocks human GSTO1 in RBBP9 counter-screen. recombinant GSTO1, activity-based probe fluorescence polarization. inhibition, % at 5.96 µM. 300,000 tested, 1.1% active;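 active = inhibition above the campaign mean inhibition plus 3 SD, cut at about 35% in these data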;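 note: 0% = GSTO1-1 with DMSO and 100% = wells lacking GSTO1-1 enzyme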
# An asterisk follows results filed as active; x = no result shown.
SMILES,TDP2 absorb,PAD4 inh,Fh CTSL1 inh,Apaf-1 inh,GSTO1 inh
O=C(CC12CC3CC(CC(C3)C1)C2)NCc1ccncc1,-3,-3,17*,-6,3
CCC1Oc2ccccc2N(CC(=O)NCc2cccs2)C1=O (stereo not given),2,1,4,2,37*
O=C(Cn1sc2ccccc2c1=O)Nc1ccccc1,-4,x,x,x,x
O=C(C1CCCN(S(=O)(=O)c2ccccc2[N+](=O)[O-])C1)N1CCN(Cc2ccccc2)CC1 (stereo not given),5,x,x,x,x
COC(=O)C1=C(C)OC(N)=C(C#N)C1c1ccc(OC)c(OC)c1OC (stereo not given),2,-1,-3,-10,13
CC(=O)Nc1ccc(S(=O)(=O)NCCSCc2ccccc2Cl)cc1,8,-2,-2,1,54*
Cc1ccc(NC(=O)[C@@H](Cc2ccccc2)NC(=O)[C@H]2O[C@@H](n3ccc(=O)[nH]c3=O)[C@H](O)[C@@H]2O)cc1C,6,x,x,x,x
Cc1noc(C)c1NC(=O)Nc1ccc2c(c1)C(=O)N([C@@H](C)CO)C[C@@H](C)[C@H](CN(C)S(=O)(=O)c1ccc(F)cc1)OCCCC[C@H](C)O2,3,x,x,x,x
N#Cc1c(-c2ccccc2)nc(SCC(=O)Nc2nnc(C(F)(F)F)s2)[nH]c1=O,1,-5,7,19,67*
Cc1ccc2c(c1)N(CC(=O)N1CCCCC1c1cccnc1)C(=O)CO2 (stereo not given),-4,-7,18*,-2,6
O=C(CSc1ccccn1)Nc1ccc(NC(=O)CSc2ccccn2)cc1,-5,-1,-1,-11,1
O=C1C(Cl)=C(N2CCOCC2)C(=O)N1c1cccc(Cl)c1,-6,-1,57*,-14,13
COC(=O)c1ccc(C(=O)OC)c(NC(=O)CN(c2ccccc2)S(=O)(=O)N(C)C)c1,1,3,37*,8,-10
CCN(CC)c1ccc(/C=C2/C(=O)N(c3ccc([N+](=O)[O-])cc3)N=C2N2CCOCC2)cc1,x,-1,1,56*,5
CN1C(=O)C[C@@](C#N)(C(=O)NCCc2ccccc2)[C@H]1c1ccccc1,-3,x,x,x,x
CN1CCc2nc(SCc3ccc(Cl)cc3)c(C#N)c(-c3cccs3)c2C1,1,-3,1,83*,25
CCN(c1ccccc1)c1nc(C#N)nc(N(CC)c2ccccc2)n1,-1,-2,30*,1,1
CN(Cc1ccccc1)C(=O)OCc1cn(Cc2ccccc2Cl)nn1,-6,x,x,x,x
COc1cccc(CNc2ccccc2O)c1OCc1ccccc1F,3,-20,-2,21,36*
O=C1NC(=S)/C(=C\c2ccc(-c3ccccc3Cl)o2)S1,1,-3,4,x,35*
CCn1c(NCc2ccccc2Cl)nc2ccccc21,-1,-4,-2,1,36*
CC1=[N+](C)c2c(ccc3cccnc23)C1(C)C,38*,x,x,x,x
CCN(CC)C(=O)CC[C@H]1CC[C@]2(CCCN(Cc3ccncc3)C2)O1,-1,x,x,x,x
COc1ccc(CNC(=O)CSc2nc3[nH]ncc3c(=O)n2-c2ccccc2Br)cc1,x,-2,-2,-1,42*
CNc1cc(=O)n(C)c(=O)n1-c1ccccc1,1,-9,31*,2,7
SMILES,TDP2 absorb,PAD4 inh,Fh CTSL1 inh,Apaf-1 inh,GSTO1 inh
FC(F)(F)c1ccc(C2[C@H]3CN(Cc4ccc(-c5ccccc5)cc4)[C@H](c4ccccc4)C34CC2(c2ccccc2)C4)cc1 (stereo not given in full),-1,-4,-4,30,1
Nc1cccc2[nH]c(C(F)(F)F)nc12,32*,-13,-1,-7,4
CCN(CC)C(=O)[C@H]1C[C@@H]2[C@H](C[C@@H](c3ccccc3)[C@H]1C)N(c1ccc(F)cc1)C(=O)N2CCCOc1ccccc1,-6,x,x,x,x
CC(NS(=O)(=O)c1ccccc1)C(c1cccs1)N1CCOCC1 (stereo not given),8,4,79*,3,-2
N#Cc1cc([N+](=O)[O-])ccc1Oc1ccc(-c2nnco2)cc1,0,2,2,6,2
O=C(/C=C/c1ccc([N+](=O)[O-])s1)N1CCCCC1,-10,-5,5,13,35*
C/C(=N\NC(=O)c1ccccc1O)c1cccc(NC(=O)c2ccccc2)c1,1,-5,3,3,5
COc1cccc(/C=N/NC(=O)C(=O)N/N=C/c2cccc(OC)c2O)c1O,-2,x,x,x,x
